# Laboratory results published in PMC10339703 (Clinical and Translational Science, 2023).
# “Also recorded” adds a separate entry of the source.
# Test system: healthy subjects
# Assay: Safety and tolerability
# Assay type: in vivo, human
# Details: for subjects with ADRs, percentage: SAD
# How it was run: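 Randomized, double-blind, placebo-controlled (6:2, n = 8/cohort) single oral doses in healthy adults after ≥10 h fast, with sentinel pair observed 24 h first. TEAEs were graded by nature, incidence, severity, seriousness and outcome, coded in MedDRA 23.0. ADR: any AE whose causality to test compound could not be ruled out. Labs, vital signs, examinations and 12-lead ECGs were also monitored.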
# [1] = SAD study, all subjects who received bersiporocin
smiles,measurement,setting,value
O[C@H]1CCCN[C@@H]1CCCn1cnc2c(Cl)c(Cl)ccc21 [Bersiporocin],"Photosensitivity reaction (ADR), subjects n (%)",SAD single 300 mg capsule,0
same,"Subjects with ADRs, n (%)",SAD single 300 mg capsule,4 (66.7)
same,"Tachycardia (ADR), subjects n (%)",SAD single 300 mg capsule,0
same,"Vertigo (ADR), subjects n (%)",SAD single 300 mg capsule,0
same,"Vomiting (ADR), number of events",SAD single 300 mg capsule,3
same,"Vomiting (ADR), subjects n (%)",SAD single 300 mg capsule,3 (50.0)
same,"ADRs, number of events",SAD single 500 mg tablet,23
same,"Abdominal discomfort (ADR), subjects n (%)",SAD single 500 mg tablet,0
same,"Abdominal distension (ADR), subjects n (%)",SAD single 500 mg tablet,0
same,"Abdominal pain (ADR), number of events",SAD single 500 mg tablet,1
same,"Abdominal pain (ADR), subjects n (%)",SAD single 500 mg tablet,1 (16.7)
same,"Abdominal pain upper (ADR), number of events",SAD single 500 mg tablet,1
same,"Abdominal pain upper (ADR), subjects n (%)",SAD single 500 mg tablet,1 (16.7)
same,"Constipation (ADR), number of events",SAD single 500 mg tablet,1
same,"Constipation (ADR), subjects n (%)",SAD single 500 mg tablet,1 (16.7)
same,"Decreased appetite (ADR), number of events",SAD single 500 mg tablet,1
same,"Decreased appetite (ADR), subjects n (%)",SAD single 500 mg tablet,1 (16.7)
same,"Diarrhea (ADR), number of events",SAD single 500 mg tablet,4
same,"Diarrhea (ADR), subjects n (%)",SAD single 500 mg tablet,4 (66.7)
same,"Dysgeusia (ADR), subjects n (%)",SAD single 500 mg tablet,0
same,"Epigastric discomfort (ADR), number of events",SAD single 500 mg tablet,1
same,"Epigastric discomfort (ADR), subjects n (%)",SAD single 500 mg tablet,1 (16.7)
same,"Gastroesophageal reflux disease (ADR), subjects n (%)",SAD single 500 mg tablet,0
same,"Headache (ADR), number of events",SAD single 500 mg tablet,2
same,"Headache (ADR), subjects n (%)",SAD single 500 mg tablet,2 (33.3)
same,"Hypersensitivity (ADR), number of events",SAD single 500 mg tablet,1
same,"Hypersensitivity (ADR), subjects n (%)",SAD single 500 mg tablet,1 (16.7)
same,"Hypotension (ADR), number of events",SAD single 500 mg tablet,1
same,"Hypotension (ADR), subjects n (%)",SAD single 500 mg tablet,1 (16.7)
same,"Malaise (ADR), subjects n (%)",SAD single 500 mg tablet,0
same,"Nausea (ADR), number of events",SAD single 500 mg tablet,5
same,"Nausea (ADR), subjects n (%)",SAD single 500 mg tablet,5 (83.3)
same,"Neutropenia (ADR), subjects n (%)",SAD single 500 mg tablet,0
same,"Oropharyngeal pain (ADR), number of events",SAD single 500 mg tablet,1
same,"Oropharyngeal pain (ADR), subjects n (%)",SAD single 500 mg tablet,1 (16.7)
same,"Photosensitivity reaction (ADR), subjects n (%)",SAD single 500 mg tablet,0
same,"Subjects with ADRs, n (%)",SAD single 500 mg tablet,6 (100)
same,"Tachycardia (ADR), number of events",SAD single 500 mg tablet,1
same,"Tachycardia (ADR), subjects n (%)",SAD single 500 mg tablet,1 (16.7)
same,"Vertigo (ADR), number of events",SAD single 500 mg tablet,1
same,"Vertigo (ADR), subjects n (%)",SAD single 500 mg tablet,1 (16.7)
same,"Vomiting (ADR), number of events",SAD single 500 mg tablet,2
same,"Vomiting (ADR), subjects n (%)",SAD single 500 mg tablet,2 (33.3)
same,"ADRs, number of events",SAD single 600 mg capsule,15
same,"Abdominal discomfort (ADR), number of events",SAD single 600 mg capsule,1
same,"Abdominal discomfort (ADR), subjects n (%)",SAD single 600 mg capsule,1 (16.7)
same,"Abdominal distension (ADR), subjects n (%)",SAD single 600 mg capsule,0
same,"Abdominal pain (ADR), subjects n (%)",SAD single 600 mg capsule,0
same,"Abdominal pain upper (ADR), subjects n (%)",SAD single 600 mg capsule,0
same,"Constipation (ADR), subjects n (%)",SAD single 600 mg capsule,0
same,"Decreased appetite (ADR), subjects n (%)",SAD single 600 mg capsule,0
same,"Diarrhea (ADR), number of events",SAD single 600 mg capsule,2
same,"Diarrhea (ADR), subjects n (%)",SAD single 600 mg capsule,2 (33.3)
same,"Dysgeusia (ADR), subjects n (%)",SAD single 600 mg capsule,0
same,"Epigastric discomfort (ADR), subjects n (%)",SAD single 600 mg capsule,0
same,"Gastroesophageal reflux disease (ADR), subjects n (%)",SAD single 600 mg capsule,0
same,"Headache (ADR), number of events",SAD single 600 mg capsule,1
same,"Headache (ADR), subjects n (%)",SAD single 600 mg capsule,1 (16.7)
same,"Hypersensitivity (ADR), subjects n (%)",SAD single 600 mg capsule,0
same,"Hypotension (ADR), subjects n (%)",SAD single 600 mg capsule,0
same,"Malaise (ADR), subjects n (%)",SAD single 600 mg capsule,0
same,"Nausea (ADR), number of events",SAD single 600 mg capsule,6
same,"Nausea (ADR), subjects n (%)",SAD single 600 mg capsule,5 (83.3)
same,"Neutropenia (ADR), subjects n (%)",SAD single 600 mg capsule,0
same,"Oropharyngeal pain (ADR), subjects n (%)",SAD single 600 mg capsule,0
same,"Photosensitivity reaction (ADR), number of events",SAD single 600 mg capsule,1
same,"Photosensitivity reaction (ADR), subjects n (%)",SAD single 600 mg capsule,1 (16.7)
same,"Subjects with ADRs, n (%)",SAD single 600 mg capsule,5 (83.3)
same,"Tachycardia (ADR), subjects n (%)",SAD single 600 mg capsule,0
same,"Vertigo (ADR), subjects n (%)",SAD single 600 mg capsule,0
same,"Vomiting (ADR), number of events",SAD single 600 mg capsule,4
same,"Vomiting (ADR), subjects n (%)",SAD single 600 mg capsule,4 (66.7)
same,"subjects with nausea and vomiting, percentage","SAD starting dose group (100 mg, 150 mL solution)",83.3%
same,"ADRs, number of events",[1],68
same,"TEAEs, number of events",[1],90
same,"subjects with TEAEs, number",[1],23
same,"subjects with TEAEs, percentage",[1],77%
same,"subjects with ADRs, percentage",capsule group (after formulation change),50%
same,"subjects with ADRs, percentage",solution group,83%
same,"severe, life‐threatening, or fatal ADRs",across the study (SAD and MAD),"no severe, life‐threatening, or fatal ADRs"
same,severity of most ADRs,across the study (SAD and MAD),mild in severity
same,severe or serious adverse events,single oral dose up to 600 mg and multiple oral doses up to 200 mg twice daily for 14 days,No severe or serious adverse events were observed; also recorded: No severe or serious AEs were observed
